Measurements as given in ChEMBL document CHEMBL1153417, “5,7,8-Trimethyl-benzopyran and 5,7,8-trimethyl-1,4-benzoxazine aminoamide derivatives as novel antiarrhythmics against ischemia-reperfusion injury” (J Med Chem, 2009).
The source made the active and inactive calls. No cut-off for these calls is given here.

Key:
Heart [1] = assay: Antioxidant activity in ischemia-reperfusion injury exposed Wistar rat heart assessed as malondialdehyde level per gram of wet tissue at 1 uM by thiobarbituric acid test; assay type: functional
Outline: (§1)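 Rat hearts were taken under pentobarbital (30-40 mg per animal) after iv heparin. They were perfused by Langendorff at 90 cm H2O with oxygenated KHB buffer (pH 7.2, 11 mmol l-1 glucose) at 37 °C. After 20 min equilibration came 15 min ischemia (glucose-free KHB with 10 mM Tris-HCl, N2-equilibrated), then 60 min reperfusion. Compound was present for the last 5 min of ischemia and through reperfusion; n = 3-5.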

Heart [2] = assay: Antiarrhythmic activity in ischemia-reperfusion injury exposed Wistar rat heart assessed as arrhythmia score at 1 uM; assay type: functional; outline: as §1
[3] = Electrophysiological effect in New Zealand rabbit right ventricular papillary muscle assessed as maximal rate of depolarization at 5 uM at 1 Hz stimulation frequency; assay type: functional, Oryctolagus cuniculus, Muscle tissue
Outline: (§2)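 Right ventricular papillary muscle tips were superfused at 37 °C with bicarbonate solution (pH 7.35-7.40, 95% O2/5% CO2). They were paced at 1 Hz (1000 ms cycle length) with 1 ms constant-current pulses through a bipolar platinum electrode. Transmembrane potentials were recorded by conventional microelectrodes, and RP, CT, APA, Vmax, APD50 and APD90 were measured automatically.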

[4] = Electrophysiological effect in New Zealand rabbit right ventricular papillary muscle assessed as action potential duration measured at 50% repolarization at 5 uM at 1 Hz stimulation frequency; assay type: functional, Oryctolagus cuniculus, Muscle tissue; outline: as §2
Heart [5] = assay: Antiarrhythmic activity in ischemia-reperfusion injury exposed Wistar rat heart assessed as premature ventricular beats at 1 uM relative to untreated control; assay type: functional; outline: as §1
Oryctolagus cuniculus [6] = species on record: Oryctolagus cuniculus; assay: Electrophysiological effect in New Zealand rabbit right ventricular papillary muscle assessed as resting membrane potential at 5 uM at 1 Hz stimulation frequency; assay type: functional, tissue-based; settings: Muscle tissue; outline: as §2
Heart [7] = assay: Antioxidant activity in ischemia-reperfusion injury exposed Wistar rat heart assessed as reduction of malondialdehyde level at 2 uM by thiobarbituric acid test relative to control; assay type: functional; design: scale not given: the % may be the effect or the level left; outline: as §1
Oryctolagus cuniculus [8] = species on record: Oryctolagus cuniculus; assay: Electrophysiological effect in New Zealand rabbit right ventricular papillary muscle assessed as increase in conduction time at 5 uM at 1 Hz stimulation frequency; assay type: functional, tissue-based; settings: Muscle tissue; outline: as §2
[9] = Electrophysiological effect in New Zealand rabbit right ventricular papillary muscle assessed as action potential amplitude at 5 uM at 1 Hz stimulation frequency; assay type: functional, Oryctolagus cuniculus, Muscle tissue; outline: as §2
[10] = Electrophysiological effect in New Zealand rabbit right ventricular papillary muscle assessed as action potential duration measured at 90% repolarization at 5 uM at 1 Hz stimulation frequency; assay type: functional, Oryctolagus cuniculus, Muscle tissue; outline: as §2
Heart [11] = assay: Antiarrhythmic activity in ischemia-reperfusion injury exposed Wistar rat heart assessed as premature ventricular beats at 30 uM relative to untreated control; assay type: functional; outline: as §1
Heart [12] = assay: Antiarrhythmic activity in ischemia-reperfusion injury exposed Wistar rat heart assessed as premature ventricular beats at 100 uM relative to untreated control; assay type: functional; outline: as §1
[13] = Electrophysiological effect in New Zealand rabbit right ventricular papillary muscle assessed as action potential duration measured at 90% repolarization at 20 uM at 1 Hz stimulation frequency; assay type: functional, Oryctolagus cuniculus, Muscle tissue; outline: as §2
[14] = Electrophysiological effect in New Zealand rabbit right ventricular papillary muscle assessed as maximal rate of depolarization at 20 uM at 1 Hz stimulation frequency; assay type: functional, Oryctolagus cuniculus, Muscle tissue; outline: as §2
[15] = Electrophysiological effect in New Zealand rabbit right ventricular papillary muscle assessed as action potential duration measured at 50% repolarization at 20 uM at 1 Hz stimulation frequency; assay type: functional, Oryctolagus cuniculus, Muscle tissue; outline: as §2
Oryctolagus cuniculus [16] = species on record: Oryctolagus cuniculus; assay: Electrophysiological effect in New Zealand rabbit right ventricular papillary muscle assessed as resting membrane potential at 20 um at 1 Hz stimulation frequency; assay type: functional, tissue-based; settings: Muscle tissue; outline: as §2
[17] = Electrophysiological effect in New Zealand rabbit right ventricular papillary muscle assessed as action potential amplitude at 20 uM at 1 Hz stimulation frequency; assay type: functional, Oryctolagus cuniculus, Muscle tissue; outline: as §2
Heart [18] = assay: Toxicity in ischemia-reperfusion injury exposed Wistar rat heart assessed as induction of ventricular tachycardia at 1 uM; assay type: tissue-based; outline: as §1
Heart [19] = assay: Antioxidant activity in ischemia-reperfusion injury exposed Wistar rat heart assessed as reduction of malondialdehyde level at 1 uM by thiobarbituric acid test relative to control; assay type: functional; design: scale not given: the % may be the effect or the level left; outline: as §1
Heart [20] = assay: Toxicity in ischemia-reperfusion injury exposed Wistar rat heart assessed as induction of ventricular fibrillation at 1 uM; assay type: tissue-based; outline: as §1

Compound | Activity (Heart [1]) | Activity (Heart [2]) | Activity [3] | Activity [4] | Activity (Heart [5]) | Activity (Oryctolagus cuniculus [6]) | Activity [9] | Activity [10] | further results
CCOC(=O)C1(C)CN(C(=O)CN(CC)CC)c2c(C)cc(C)c(C)c2O1 (configuration not stated) | 88.6 ng/g | 1 | 171.9 V/s | 161.7 ms | 3% | -86.6 mV | 110.9 mV | 201.2 ms | Activity (Heart [7]): 61%; Activity (Oryctolagus cuniculus [8]): Active
CCCCCCC1(C)CC(NC(=O)CN(CC)CC)c2c(C)c(O)c(C)c(C)c2O1 (configuration not stated) |  |  |  |  |  |  |  |  | Activity (Heart [11]): 10%; Activity (Heart [12]): 9%
CCOC(=O)C1(C)CN(C(=O)CN(CC)CC)c2c(C)c(Cl)c(C)c(C)c2O1 (configuration not stated) |  |  | 184.7 V/s | 107.7 ms |  | -81.5 mV | 105.1 mV | 159.5 ms | Activity (Oryctolagus cuniculus [8]): Active
Cc1cccc(C)c1OCC(C)N (configuration not stated) [MEXILETINE] |  |  |  |  |  |  |  |  | Activity [13]: 180.9 ms; Activity [14]: 190.3 V/s; Activity [15]: 141 ms; Activity (Oryctolagus cuniculus [16]): -85.7 mV; Activity [17]: 105.9 mV
CCN(CC)CC(=O)N1CC(c2ccccc2)Oc2c(C)c(C)c(Cl)c(C)c21 (configuration not stated) | 118 ng/g | 1 |  |  | 1% |  |  |  | 
CCN(CC)CC(=O)N1C[C@H](c2ccccc2)Oc2c(C)c(C)c(Cl)c(C)c21 | 106 ng/g | 4.3 |  |  | 1.5% |  |  |  | Activity (Heart [18]): Toxic; Activity (Heart [19]): 50%; Activity (Heart [20]): Toxic
CCN(CC)CC(=O)N1CC(C)(C)Oc2c(C)c(C)c(Cl)c(C)c21 | 143 ng/g | 5.7 | 188.4 V/s | 171.6 ms | 2.1% | -85.3 mV | 116.2 mV | 214.4 ms | 
CCN(CC)CC(=O)NC1CC(C)(C)Oc2c(C)c(C)c(O)c(C)c21 (configuration not stated) |  |  |  |  |  |  |  |  | Activity (Heart [11]): 9%; Activity (Heart [12]): 8%
CCN(CC)CC(=O)N1CC(C)(C)Oc2c(C)c(C)cc(C)c21 | 160 ng/g | 5.1 | 175.4 V/s | 147.1 ms | 1.6% | -85.9 mV | 108.4 mV | 179.5 ms | Activity (Oryctolagus cuniculus [8]): Active
CC(C)NCC(O)c1ccc(NS(C)(=O)=O)cc1 (configuration not stated) [SOTALOL] |  |  |  |  |  |  |  |  | Activity [13]: 275 ms; Activity [14]: 202.4 V/s; Activity [15]: 219.9 ms; Activity (Oryctolagus cuniculus [16]): -85.9 mV; Activity [17]: 109.5 mV
CCN(CC)CC(=O)N1CCOc2c(C)c(C)cc(C)c21 | 152 ng/g | 1.3 | 200.2 V/s | 192.3 ms | 3.4% | -85.8 mV | 111.9 mV | 236.8 ms | Activity (Heart [7]): 34%
CCN(CC)CC(=O)N1CC(c2ccccc2)Oc2c(C)c(C)cc(C)c21 (configuration not stated) | 120 ng/g | 1 | 174.5 V/s | 175.6 ms | 0.5% | -82.7 mV | 115.1 mV | 210.9 ms | Activity (Heart [7]): 48%; Activity (Oryctolagus cuniculus [8]): Active
CCN(CC)CC(=O)Nc1c(C)cccc1C [LIDOCAINE] | 160 ng/g | 1 |  |  | 3.1% |  |  |  | 
CCN(CC)CC(=O)N1CCOc2c(C)c(C)c(Cl)c(C)c21 | 163 ng/g | 1 |  |  | 3.9% |  |  |  | Activity (Heart [7]): 29%
CCN(CC)CC(=O)N1CC(c2ccccc2)Oc2c(C)c(C)c(OC)c(C)c21 (configuration not stated) | 136 ng/g | 1 |  |  | 2.8% |  |  |  | 
CCN(CC)CC(=O)N1C[C@@H](c2ccccc2)Oc2c(C)c(C)c(Cl)c(C)c21 | 153 ng/g | 1 |  |  | 0.8% |  |  |  | 
CCN(CC)CC(=O)NC1CC(c2ccccc2)Oc2c(C)c(C)c(O)c(C)c21 (configuration not stated) | 129 ng/g | 3.6 |  |  | 4.3% |  |  |  | Activity (Heart [7]): 45%
